PubChem BioAssay AID624006 (Broad Institute, 2012)
Where “and” joins values, the source holds several entries; their conditions need not be identical. Identical values can stand only once.

These molecules were tested on Candida albicans CaCi-2 growth, Alamar Blue fluorescence, 48 h (assay: C. albicans growth inhibitors tested alone, no partner drug – CaCi-2 strain, Alamar Blue, dry powder, set 4, dose response (AID 624006)).
Procedure, shortened: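 Assay system: Candida albicans CaCi-2, a fluconazole-resistant isolate, whole cells | Quantity: Fungal inoculum at starting absorbance 0.00015 (600 nm) | Medium: MOPS-buffered RPMI 1640 plus uridine, glucose | Times: 48 h at 37 °C, 2 h dye | Signal: Alamar Blue fluorescence | Benchmarks: Amphotericin 10 µM positive control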

Question: CCOC(=O)N1C(=O)C2(CCCCC2)N(c2ccc(Cl)cc2)C1=S was tested. Which AC50 did it give?
Answer: The AC50 was 65.7 nM.

Question: CCOC(=O)N1C(=O)C2(CCCCC2)N(c2ccc(C#N)cc2)C1=S was tested. Which AC50 did it give?
Answer: Its AC50 is 88.9 nM.

Question: Which AC50 does the source give for CCOC(=O)N1C(=O)C2(CCCCC2)N(c2ccc(C)cc2)C1=S here?
Answer: The AC50 was 223 nM and 253 nM.

Question: How did the AC50 turn out when CCOC(=O)N1C(=O)C2(CCCCC2)N(c2ccccc2)C1=S was run?
Answer: Its AC50 is 202 nM.

Question: For CCOC(=O)N1C(=O)C2(CCCCC2)N(c2ccc(F)cc2)C1=S, which AC50 is on record?
Answer: The AC50 was 39.9 nM.

Question: For CC1/C=C/C=C\C=C\C=C\C=C\C=C\C=C\C(O[C@H]2OC(C)C(O)C(N)C2O)CC2OC(O)(CC(O)CC(O)C(O)CCC(O)CC(O)CC(=O)OC(C)C(C)C1O)CC(O)C2C(=O)O (some centres not stated), which AC50 is on record?
Answer: Its AC50 is 64.5 nM.

Question: CCOC(=O)N1C(=O)C2(CCCCC2)N(c2cccc(C)c2)C1=S was tested. Which AC50 did it give?
Answer: Its AC50 is 194 nM.
